Laboratory results as given in ChEMBL document CHEMBL3596117, “Identification of 3,5,6-substituted indolin-2-one's inhibitors of Aurora B by development of a luminescent kinase assay” (Bioorg Med Chem Lett, 2015).

Experiments:
Aurora kinase B [1] = target: T1, Aurora kinase B (Homo sapiens, UniProt Q96GD4); assay: Inhibition of aurora B kinase (unknown origin) at 10 uM using ATP and SB2 substrate incubated at 37 degC for 2 hrs by kinase-Glo reagent based luminescent kinase assay
How it was run: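 Aurora B at 300 ng/well with ATP and peptide substrate SB2 at the optimized levels. DMSO was kept below 2% by volume. Activity was read by Kinase-Glo luminescence, which measures the ATP left after the reaction.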

Aurora kinase B [2] = target: T1, Aurora kinase B; assay: Inhibition of aurora B kinase (unknown origin) using ATP and SB2 substrate incubated at 37 degC for 2 hrs by kinase-Glo reagent based luminescent kinase assay
How it was run: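 Aurora B at 300 ng/well with ATP and peptide substrate SB2 at optimized levels, DMSO below 2% by volume. Kinase activity was quantified by Kinase-Glo luminescence of the ATP remaining after the reaction. The assay was validated with 48 enzyme-containing and 48 enzyme-free wells for the Z′-factor. IC50 values were derived from this luminescent assay.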

T1 sequence (Q96GD4 whole entry): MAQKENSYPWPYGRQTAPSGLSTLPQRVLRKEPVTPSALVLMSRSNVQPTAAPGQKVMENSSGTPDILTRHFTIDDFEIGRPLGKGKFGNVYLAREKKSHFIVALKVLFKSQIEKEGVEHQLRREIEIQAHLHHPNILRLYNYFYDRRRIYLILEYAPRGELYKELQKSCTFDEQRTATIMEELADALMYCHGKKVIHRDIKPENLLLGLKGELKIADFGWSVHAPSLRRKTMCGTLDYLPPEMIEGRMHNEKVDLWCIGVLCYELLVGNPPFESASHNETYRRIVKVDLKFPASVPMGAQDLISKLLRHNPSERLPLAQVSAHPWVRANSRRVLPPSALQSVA

Row | Compound | inhibition (Aurora kinase B [1]) [%] | IC50 (Aurora kinase B [2]) [µM]
1 | Cc1cc(C)cc(Oc2cc3c(cc2NS(=O)(=O)c2ccc(F)cc2)NC(=O)C3Cc2ccccc2)c1 (stereo not given) | < 30 | 
2 | CCCC1(C(=O)OCC)C(=O)Nc2cc(NC(C)=O)c(N3CCN(c4cccc(C)c4C)CC3)cc21 (stereo not given) | < 30 | 
3 | O=C1Cc2cc(N3CCOCC3)c(NC(=O)Nc3ccc(F)cc3)cc2N1 | < 30 | 
4 | O=C(Nc1ccc(F)cc1)Nc1cc2c(cc1N1CCOCC1)/C(=C/c1ccc3c(c1)OCO3)C(=O)N2 |  | 8.2
5 | O=C(Nc1ccc(C(F)(F)F)cc1)Nc1cc2c(cc1N1CCCC1)/C(=C/c1cccs1)C(=O)N2 | 47 | 
6 | C=CCC1C(=O)Nc2cc(NC(=O)Nc3ccc(F)cc3)c(N(CCC)CCC)cc21 (stereo not given) | < 30 | 
7 | CCN(CC)c1cc2c(cc1NC(C)=O)NC(=O)/C2=C\c1cccs1 | < 30 | 
8 | C=CCNC(=S)Nc1cc2c(cc1Oc1cc(C)cc(C)c1)C(Cc1ccccc1)C(=O)N2 (stereo not given) | < 30 | 
9 | CC(=O)Nc1cc2c(cc1N1CCOCC1)/C(=C/c1ccco1)C(=O)N2 | < 30 | 
10 | C=CCNC(=S)Nc1cc2c(cc1N(CCC)CCC)/C(=C/c1ccc3c(c1)OCO3)C(=O)N2 | 31 | 
11 | O=C(Nc1ccc(F)cc1)Nc1cc2c(cc1N1CCOCC1)/C(=C/c1ccc(F)cc1)C(=O)N2 | 65 | 
12 | Cc1cc(C)cc(Oc2cc3c(cc2NC(=O)Nc2ccc(OC(F)(F)F)cc2)NC(=O)C3Cc2ccccc2)c1 (stereo not given) | < 30 | 
13 | CCCCC1C(=O)Nc2cc(NC(=O)Nc3ccc(F)cc3)c(N3CCOCC3)cc21 (stereo not given) | < 30 | 
14 | CCCCCCCNC(=O)Nc1cc2c(cc1N1CCN(C(=O)OCC)CC1)/C(=C/c1ccc[nH]1)C(=O)N2 | < 30 | 
15 | CCCC1(C(=O)OCC)C(=O)Nc2cc(NC(=O)Nc3ccc(F)cc3)c(N3CCN(c4cccc(C)c4C)CC3)cc21 (stereo not given) | < 30 | 
16 | CCN(CC)c1cc2c(cc1NC(C)=O)NC(=O)/C2=C\c1ccc[nH]1 | 83 | 2.5
17 | C=CCC1C(=O)Nc2cc(NC(=S)Nc3ccccc3OC)c(N(CCC)CCC)cc21 (stereo not given) | 35 | 
18 | O=C(Nc1ccc(C(F)(F)F)cc1)Nc1cc2c(cc1N1CCCC1)/C(=C/c1ccc[nH]1)C(=O)N2 | 97 | 1.8
19 | CCc1ccc(Oc2cc3c(cc2NS(=O)(=O)c2ccc(C)cc2)NC(=O)C3)cc1 | < 30 | 
20 | CCN(CC)c1cc2c(cc1NC(C)=O)NC(=O)/C2=C\c1ccccn1 | < 30 | 
21 | CCC/C=C1\C(=O)Nc2cc(NC(C)=O)c(N(CC)CC)cc21 | < 30 | 
22 | O=C(Nc1ccc(F)cc1)Nc1cc2c(cc1N1CCOCC1)/C(=C/c1ccc[nH]1)C(=O)N2 |  | 3.3
23 | COc1ccc(/C=C2\C(=O)Nc3cc(NC(C)=O)c(N4CCOCC4)cc32)cc1 | < 30 | 
